The text below walks through data of ChEMBL document CHEMBL1151159, “Antineoplastic agents. 380. Isolation and X-ray crystal structure determination of isoaaptamine from the Republic of Singapore Hymeniacidon sp. and conversion to the phosphate prodrug hystatin 1” (2004).

≈ marks a conversion by molar mass, not a printed value. Calls of active or inactive are those of the source. The rule behind the calls is not given here.

In experiment [1] the test system is Cryptococcus neoformans. The experiment in a line: Antimicrobial activity against Cryptococcus neoformans by broth microdilution susceptibility assay. It counts as functional. A digest of the protocol: (§1)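 Yeast panel (Candida albicans, Cryptococcus neoformans) tested by broth microdilution following the NCCLS reference method for yeasts (M27-A). MIC taken as the lowest compound concentration giving no visible growth (optically clear).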
Background: In broth dilution the organism is exposed to a series of concentrations in liquid medium.

Another experiment deals with P388. The experiment in a line: Antineoplastic activity against mouse P388 cells. The format is functional. The note with it: read-out: ED50 (the source's name).
Experiment [2] concerns Stenotrophomonas maltophilia. Description: Antimicrobial activity against Stenotrophomonas maltophilia at 64 ug/ml by broth microdilution susceptibility assay. The format is functional, organism-based. The procedure, abridged:
(§2)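 Bacteria tested by broth microdilution following the NCCLS standard for aerobically growing bacteria (M7-A4). MIC read as the lowest compound concentration that blocked all visible growth of the organism (optically clear wells).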

A further experiment has as its system SF-295. The experiment in a line: Antineoplastic activity against human SF295 cells. It counts as functional. The following applies: read-out: ED50 (the source's name).
The subject of a further experiment is KM-20L2. The experiment in a line: Antineoplastic activity against human KM20L2 cells. It counts as functional. The following applies: read-out: ED50 (the source's name).
A further experiment has as its system Escherichia coli. The experiment in a line: Antimicrobial activity against Escherichia coli at 64 ug/ml by broth microdilution susceptibility assay. The format is functional, organism-based. A digest of the protocol:
as §2

For a further experiment, the system named is SK-MEL-5. Description: Antineoplastic activity against human SK-MEL-5 cells. It counts as functional. The following applies: read-out: ED50 (the source's name).
In a further experiment the test system is Enterobacter cloacae. Description: Antimicrobial activity against Enterobacter cloacae at 64 ug/ml by broth microdilution susceptibility assay. The format is functional, organism-based. A digest of the protocol:
as §2

Another experiment has as its system OVCAR-3. The experiment in a line: Antineoplastic activity against human OVCAR-3 cells. The format is functional. The following applies: read-out: ED50 (the source's name).
For another experiment, the system named is Staphylococcus aureus. Description: Antimicrobial activity against Staphylococcus aureus by broth microdilution susceptibility assay. The format is functional. A digest of the protocol:
as §2

The next experiment deals with NCI-H460. Description: Antineoplastic activity against human NCI-H460 cells. The format is functional. The following applies: read-out: ED50 (the source's name).
The next experiment deals with Streptococcus pneumoniae. Description: Antimicrobial activity against Streptococcus pneumoniae by broth microdilution susceptibility assay. The format is functional. The procedure, abridged:
as §2

The test system of the next experiment is Candida albicans. The experiment in a line: Antimicrobial activity against Candida albicans at 64 ug/ml by broth microdilution susceptibility assay. It counts as functional, organism-based. A digest of the protocol: as §1
The test system of experiment [3] is Micrococcus luteus. The experiment in a line: Antimicrobial activity against Micrococcus luteus by broth microdilution susceptibility assay. The format is functional. A digest of the protocol: as §2
The test system of the next experiment is A498. Description: Antineoplastic activity against human A498 cells. It counts as functional. The note with it: read-out: ED50 (the source's name).
In experiment [4] the test system is Enterococcus faecalis. The experiment in a line: Antimicrobial activity against Enterococcus faecalis by broth microdilution susceptibility assay. It counts as functional. The procedure, abridged:
as §2

A further experiment concerns Neisseria gonorrhoeae. The experiment in a line: Antimicrobial activity against Neisseria gonorrhoeae by broth microdilution susceptibility assay. It counts as functional. A digest of the protocol: as §2
The test system of experiment [5] is Micrococcus luteus. Description: Antimicrobial activity against Micrococcus luteus at 64 ug/ml by broth microdilution susceptibility assay. The format is functional, organism-based. The procedure, abridged: as §2
The test system of experiment [6] is Cryptococcus neoformans. Description: Antimicrobial activity against Cryptococcus neoformans at 64 ug/ml by broth microdilution susceptibility assay. It counts as functional, organism-based. A digest of the protocol: as §1
For experiment [7], the system named is Enterococcus faecalis. The experiment in a line: Antimicrobial activity against Enterococcus faecalis at 64 ug/ml by broth microdilution susceptibility assay. The format is functional, organism-based. The procedure, abridged:
as §2

One may read the MIC as the least concentration at which growth counts as inhibited. As for `COc1cc2ccnc3c2c(c1O)N(C)C=C3` [ISOAAPTAMINE], the MIC against Cryptococcus neoformans [1] was 64 µg/mL (≈ 280 µM); against Staphylococcus aureus, 16 µg/mL (≈ 70.1 µM); against Streptococcus pneumoniae it was 8 µg/mL (≈ 35 µM); with Micrococcus luteus [3], 32 µg/mL (≈ 140 µM); in the experiment on Enterococcus faecalis [4] it was 32 µg/mL (≈ 140 µM); in the experiment on Neisseria gonorrhoeae it was under 0.5 µg/mL. Besides, the EC50 in the experiment with P388 worked out at 0.28 µg/mL (≈ 1.23 µM); in the experiment with SF-295, 2.6 µg/mL (≈ 11.4 µM); with KM-20L2 it was 2.3 µg/mL (≈ 10.1 µM); in the experiment on SK-MEL-5, 1.6 µg/mL (≈ 7.01 µM); with OVCAR-3, 1.2 µg/mL (≈ 5.26 µM); with NCI-H460, 2.4 µg/mL (≈ 10.5 µM). Besides, in the experiment on A498, the EC50 is 2.2 µg/mL (≈ 9.64 µM). The result (in [2]; with Escherichia coli; in the experiment on Enterobacter cloacae; in the experiment on Candida albicans) was inactive.

Regarding `COC1=Cc2ccnc3ccnc(c23)C1(OC)OC`, the EC50 with P388 stood at 59 µg/mL (≈ 228 µM).

`COC1=Cc2ccnc3ccnc(c23)C1=O` [DEMETHYLOXY-AAPTAMINE]: the EC50 in the experiment on P388 came to 0.31 µg/mL (≈ 1.46 µM); with SF-295, 2.8 µg/mL (≈ 13.2 µM); in the experiment on KM-20L2, 2.1 µg/mL (≈ 9.9 µM); with SK-MEL-5 it was 1 µg/mL (≈ 4.71 µM); in the experiment with OVCAR-3, 0.39 µg/mL (≈ 1.84 µM); with NCI-H460 it was 2.3 µg/mL (≈ 10.8 µM). Also, the EC50 in the experiment with A498 is 4.2 µg/mL (≈ 19.8 µM).

As to `COc1cc2ccnc3c2c(c1OP(=O)([O-])[O-])N(C)C=C3.[Na+].[Na+]` [HYSTATIN 1], the result in the experiment with Micrococcus luteus [5], in the experiment with Escherichia coli, in the experiment on Enterobacter cloacae, in the experiment on Candida albicans, in the experiment on Cryptococcus neoformans [6] and in the experiment on Enterococcus faecalis [7] was inactive. Also, the values for the EC50 in the experiment with P388, with KM-20L2 and in the experiment with NCI-H460 were 3 µg/mL, over 10 µg/mL and over 10 µg/mL, respectively. The MIC was 64 µg/mL in the experiment with Staphylococcus aureus, 16 µg/mL in the experiment on Streptococcus pneumoniae and under 0.5 µg/mL with Neisseria gonorrhoeae.

As to `COc1cc2ccnc3c2c(c1OC)NC=C3` [AAPTAMINE], the EC50 in the experiment on P388 was determined as 3.6 µg/mL (≈ 15.8 µM); in the experiment on SF-295, 4.1 µg/mL (≈ 18 µM); with KM-20L2, 3.6 µg/mL (≈ 15.8 µM); in the experiment with SK-MEL-5, 4.3 µg/mL (≈ 18.8 µM); in the experiment with OVCAR-3 it was 4.9 µg/mL (≈ 21.5 µM); in the experiment on NCI-H460, 3.2 µg/mL (≈ 14 µM). Further, the EC50 with A498 was 3.2 µg/mL (≈ 14 µM).
